{
  "source": "paper PMC3035813",
  "about": "(The Journal of neuroscience : the official journal of the …, 2009)",
  "key": {"adult male rats": {"system": "adult male rats", "assay": "LH and testosterone in intact adult male rats after icv injection", "type": "in vivo, rat", "conditions": "100 pmol kisspeptin-10 icv alone", "summary_of_the_method": "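Intact adult male rats (280–310 g; 14 h light, 22°C) with lateral-ventricle cannulae (4 mm deep; 1 mm posterior, 1.2 mm lateral to bregma), tested 24–48 h after implantation. 5 μl icv injections at 60 min intervals; 100 pmol kisspeptin-10 given with the last. Controls received saline vehicle. Jugular blood was taken 60 min later (180 min). Serum testosterone was measured by commercial kit (sensitivity 0.1 ng/tube; intraassay CV 4.5%).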"}, "GnRH neurons": {"system": "GnRH neurons", "assay": "GnRH neuron firing, targeted extracellular recordings in brain slices", "type": "cell-based, mouse", "conditions": "1 nM, 5 min, n=7"}},
  "note": "No end group written: not given here.",
  "data": [
    {"substance": "kisspeptin-10 (YNWNSFGLRF; ends and bridges not checked; UniProt Q15726 112-121, looked up)", "values": [
      {"measurement": "testosterone levels at 60-min", "setting": "adult male rats", "result": "2.17 ± 0.2"},
      {"measurement": "effect on GnRH neuron firing activity", "setting": "GnRH neurons", "result": "markedly increased GnRH neuron firing activity"}
    ]}
  ]
}
